Reference: ChEMBL document CHEMBL4831478, “Bispecific Estrogen Receptor α Degraders Incorporating Novel Binders Identified Using DNA-Encoded Chemical Library Screening” (J Med Chem, 2021)
pIC50: −log10 of the molar value.

What was measured:
Estrogen receptor [1] = molecular target: T1, Estrogen receptor (Homo sapiens, UniProt P03372); assay: Binding affinity to recombinant His-tagged ERalpha LBD (307 to 554 residue) (unknown origin) expressed in Escherichia coli preincubated for 15 mins followed by ligand addition and measured after 1 hr by fluorescent polarization assay
T1 sequence (P03372 whole entry): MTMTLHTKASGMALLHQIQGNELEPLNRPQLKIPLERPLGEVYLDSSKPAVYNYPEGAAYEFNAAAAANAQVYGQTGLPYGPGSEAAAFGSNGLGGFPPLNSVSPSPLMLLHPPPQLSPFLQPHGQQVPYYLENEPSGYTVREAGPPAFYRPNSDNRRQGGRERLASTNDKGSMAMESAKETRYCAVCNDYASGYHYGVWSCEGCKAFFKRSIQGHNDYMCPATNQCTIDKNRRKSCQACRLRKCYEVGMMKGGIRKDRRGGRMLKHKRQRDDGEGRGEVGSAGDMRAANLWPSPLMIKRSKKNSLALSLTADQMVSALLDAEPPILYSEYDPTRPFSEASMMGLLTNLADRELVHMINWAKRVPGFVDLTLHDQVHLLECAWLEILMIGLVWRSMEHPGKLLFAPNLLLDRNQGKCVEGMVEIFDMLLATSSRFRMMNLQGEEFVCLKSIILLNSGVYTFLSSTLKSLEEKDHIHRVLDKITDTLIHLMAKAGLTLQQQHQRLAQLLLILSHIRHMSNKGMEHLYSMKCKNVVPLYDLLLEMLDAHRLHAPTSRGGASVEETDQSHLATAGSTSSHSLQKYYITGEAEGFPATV
In short: (§1)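 ERα LBD (aa 307–554), WT or D538G, S463P, Y537S, with N-terminal Avi-Tev-His tag, expressed in E. coli T7 Express (20 °C, 12 h, IPTG). Purified by Ni-NTA then size exclusion. Compound preincubated with protein 15 min, fluorescent ligand added, 1 h at room temperature. FP read ex 485/em 535 nm; duplicate runs averaged.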

Estrogen receptor [2] = molecular target: T1, Estrogen receptor; assay: Induction of ERalpha degradation in human MCF7 cells assessed as decrease in ERalpha protein expression incubated for 48 hrs under hormone-deprived medium by Western blot analysis; type: cell-based
In short: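 In-cell western: MCF7 seeded in hormone-deprived media for 72 h, then 10-point dose series in the same media for 48 h. Minimum-signal control compound at 1 μM. Cells fixed (4% formaldehyde), permeabilized (0.1% Triton X-100), blocked (3% fish gelatin), stained for ERα and α-tubulin, imaged; ERα normalized to tubulin.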

MCF7 [3] = assay: Antiproliferative activity against human MCF7 cells assessed as growth inhibition preincubated with estradiol for 30 mins followed by compound addition and measured after 72 hrs by CellTiter-Glo assay; type: functional
[4] = molecular target: T2, Estrogen receptor (Homo sapiens) (UniProt P03372); assay: Induction of ERalpha degradation in human MCF7 cells assessed as degradation maximum incubated for 48 hrs under starved CSS media condition by Western blot analysis relative to control; type: cell-based
T2 sequence (whole entry): T1 sequence (P03372 whole entry)
In short: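 MCF7 cells in hormone-deprived media (agonist mode) or full-serum media (antagonist mode) were treated with 1 μM compound over a 48 h time course. Cells were lysed and ERα was detected by western blot, with tubulin as the normalizer.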

MCF7 [5] = assay: Antiproliferative activity against human MCF7 cells assessed as growth inhibition preincubated with estradiol for 30 mins followed by compound addition and measured after 7 days by CellTiter-Glo assay; type: functional; details: MCF7, 168 h, time 7 day
In short: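 MCF7 cells seeded in hormone-deprived media for 72 h. All wells except minimum-signal controls received 0.1 nM estradiol for 30 min, then compound in a 10-point dose series. Incubated 7 days at 37 °C, 5% CO2; ATP content read by CellTiter-Glo 2.0. Duplicate runs averaged.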

MCF7 [6] = assay: Antitumor activity against human MCF7 cells xenografted in CD1 mouse assessed as tumor growth inhibition at 3 mg/kg, sc administered once daily for 28 days by caliper method; details: 672 h, read-out: TGI
[7] = Toxicity in CD1 mouse xenografted with human MCF7 cells assessed as change in body weight at 3 mg/mouse, sc administered once weekly for 28 days; details: in vivo, 672 h
Estrogen receptor [8] = molecular target: T1, Estrogen receptor; assay: Induction of ERalpha degradation in human MCF7 cells assessed as decrease in ERalpha protein expression incubated for 24 hrs by Western blot analysis; type: cell-based
MCF7 [9] = assay: Antiproliferative activity against human MCF7 cells assessed as growth inhibition preincubated with estradiol for 30 mins followed by compound addition and measured after 7 days by CellTiter-Glo assay; details: MCF7, 7 days
Estrogen receptor [10] = molecular target: T1, Estrogen receptor; assay: Induction of ERalpha degradation in human MCF7 cells assessed as decrease in ERalpha protein expression incubated for 48 hrs by Western blot analysis; type: cell-based
Estrogen receptor [11] = molecular target: Estrogen receptor (Homo sapiens, UniProt P03372, Y537S); assay: Binding affinity to ERalpha Y537S mutant (unknown origin) expressed in Escherichia coli preincubated for 15 mins followed by ligand addition and measured after 1 hr by fluorescent polarization assay; in short: as §1
Estrogen receptor [12] = molecular target: Estrogen receptor (Homo sapiens, UniProt P03372, D538G); assay: Binding affinity to ERalpha D538G mutant (unknown origin) expressed in Escherichia coli preincubated for 15 mins followed by ligand addition and measured after 1 hr by fluorescent polarization assay; in short: as §1
[13] = Microsomal stability in mouse liver microsomes assessed as intrinsic clearance measured upto 60 mins; type: ADME, Microsome; details: read-out: CLH
In short: (§2)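 Compounds at 2 μM final incubated with pooled human or male mouse liver microsomes. Percent remaining measured at 0, 15, 30, 45 and 60 min and used to calculate in vitro half-life.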

[14] = Half life in CD1 mouse at 10 mg/kg, sc administered as single dose […]; type: ADME, organism-based; details: in vivo
[15] = AUCinfinity in CD1 mouse at 10 mg/kg, sc administered as single dose […]; type: ADME, organism-based; design: route subcutaneous, dose 10 mg/kg; details: in vivo
[16] = Volume of distribution at steady state in CD1 mouse at 0.3 mg/kg, iv administered as cassette dosing […]; type: ADME, organism-based; details: in vivo, read-out: Vdss
[17] = Cmax in CD1 mouse at 10 mg/kg, sc administered as single dose […]; type: ADME, organism-based; design: route subcutaneous, dose 10 mg/kg; details: in vivo
[18] = Bioavailability in CD1 mouse at 10 mg/kg, sc administered as single dose […]; type: ADME, organism-based; details: in vivo
Estrogen receptor [19] = molecular target: Estrogen receptor (Homo sapiens, UniProt P03372, S463P); assay: Binding affinity to ERalpha S463P mutant (unknown origin) expressed in Escherichia coli preincubated for 15 mins followed by ligand addition and measured after 1 hr by fluorescent polarization assay; in short: as §1
[20] = Apparent permeability of compound across apical to basolateral side in MDCK cells; type: ADME, cell-based, Canis lupus familiaris; details: dog
[21] = Plasma protein binding in human; type: ADME, cell-free; details: read-out: PPB
[22] = Microsomal stability in human liver microsomes assessed as intrinsic clearance measured upto 60 mins; type: ADME, Microsome; details: read-out: CLH; in short: as §2
[23] = Solubility of compound; type: physicochemical
[24] = Clearance in CD1 mouse at 0.3 mg/kg, iv administered as cassette dosing […]; type: ADME, organism-based; details: in vivo
[25] = Half life in CD1 mouse at 0.3 mg/kg, iv administered as cassette dosing […]; type: ADME, organism-based; details: in vivo

Estrogen receptor (Homo sapiens, UniProt P03372, D538G), sequence (P03372 whole entry D538G): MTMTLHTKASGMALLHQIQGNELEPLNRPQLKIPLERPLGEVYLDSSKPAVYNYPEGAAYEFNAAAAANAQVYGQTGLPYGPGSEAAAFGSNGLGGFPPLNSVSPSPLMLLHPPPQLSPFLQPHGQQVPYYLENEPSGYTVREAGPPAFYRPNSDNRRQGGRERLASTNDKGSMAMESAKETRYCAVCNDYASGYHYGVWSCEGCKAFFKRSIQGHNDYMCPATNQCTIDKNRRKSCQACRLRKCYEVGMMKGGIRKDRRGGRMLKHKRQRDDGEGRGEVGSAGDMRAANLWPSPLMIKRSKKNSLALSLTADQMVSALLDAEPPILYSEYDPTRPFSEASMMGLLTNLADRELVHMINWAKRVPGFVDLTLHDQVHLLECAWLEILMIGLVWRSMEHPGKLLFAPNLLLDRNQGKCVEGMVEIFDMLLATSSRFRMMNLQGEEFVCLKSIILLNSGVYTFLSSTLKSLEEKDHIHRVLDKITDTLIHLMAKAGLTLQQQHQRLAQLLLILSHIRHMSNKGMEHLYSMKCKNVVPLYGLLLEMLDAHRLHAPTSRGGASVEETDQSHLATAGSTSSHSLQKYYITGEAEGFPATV
Estrogen receptor (Homo sapiens, UniProt P03372, S463P), sequence (P03372 whole entry S463P): as the sequence (P03372 whole entry D538G) above, with S463P, G538D counted along it
Estrogen receptor (Homo sapiens, UniProt P03372, Y537S), sequence (P03372 whole entry Y537S): as the sequence (P03372 whole entry D538G) above, with Y537S, G538D counted along it

Compound | pIC50 (Estrogen receptor [1]) | GI50 (MCF7 [3]) | GI50 (MCF7 [5]) | pIC50 (Estrogen receptor [11]) | pIC50 (Estrogen receptor [12]) | pIC50 (Estrogen receptor [19]) | also measured
Oc1cccc(CN(CC2(c3ccccc3F)CCCC2)c2ccc(OCCN3CCCCC3)cc2)c1Cl | 8.10 | > 10000 nM | 68 nM |  |  |  | DC50 (Estrogen receptor [2]): 15 nM; Activity [4]: 70%
C[C@]12CC[C@@H]3c4ccc(O)cc4C[C@@H](CCCCCCCCC[S+]([O-])CCCC(F)(F)C(F)(F)F)[C@H]3[C@@H]1CC[C@@H]2O (stereo partly drawn) [FULVESTRANT] |  |  |  |  |  |  | inhibition in vivo at 3 mg/kg (MCF7 [6]): 91.6%; Activity [7]: Non-Toxic
CN[C@H](C)C(=O)N[C@H](C(=O)N1CCC[C@H]1c1nc(C(=O)c2ccc(F)cc2)cs1)C1CCN(C(=O)COCCOCc2cn(CCOc3ccc(Cn4c(-c5ccc(O)cc5)c(C)c5cc(O)ccc54)cc3)nn2)CC1 | 7.28 |  | > 10000 nM |  |  |  | DC50 (Estrogen receptor [8]): > 10000 nM; GI50 (MCF7 [9]): > 10000 nM
Oc1cccc(CN(CCCN2CCCCC2)CC2(c3ccccc3F)CCCC2)c1Cl | 6.02 |  |  |  |  |  | 
Cc1ncsc1-c1ccc([C@H](C)NC(=O)[C@@H]2C[C@@H](O)CN2C(=O)[C@H](NC(=O)COCc2cn(CCOc3ccc(N(Cc4cccc(O)c4Cl)CC4(c5ccccc5F)CCCC4)cc3)nn2)C(C)(C)C)cc1 | 7.77 | > 10000 nM | 165 nM | 6.48 | 6.57 | 6.77 | DC50 (Estrogen receptor [10]): 4.2 nM; microsomal CLint [13]: 199 µL/min/mg; half-life [14]: 21 h; AUC(0-inf) [15]: 9.8 µM·h; Vd [16]: 1.24 L/kg; Cmax [17]: 1500 nM; bioavailability [18]: 83%; Papp A→B [20]: < 0.1 ×10⁻⁶ cm/s; fraction unbound [21]: < 0.004; microsomal CLint [22]: 31 µL/min/mg; solubility [23]: < 0.2 µM; clearance [24]: 20 mL/min/kg; half-life [25]: 2.7 h
CN(Cc1cccc(O)c1Cl)C(C1CCCC1)C(F)(F)F (stereo not drawn) | 7.15 | 460 nM | > 10000 nM | 7.62 | 7.35 | 6.96 | 
Oc1cccc(CN(CC2(c3ccccc3F)CCCC2)c2ccccc2)c1Cl | 7.82 | < 5 nM | > 10000 nM |  |  |  | 
CN(Cc1cccc(O)c1Cl)CC1(c2ccccc2F)CCCC1 | 7.82 | 550 nM | > 10000 nM | 8.09 | 8.14 | 7.68 | 
Oc1cccc(CN(CCN2CCCCC2)CC2(c3ccccc3F)CCCC2)c1Cl | < 5.00 |  |  |  |  |  | 
Cc1ncsc1-c1ccc([C@H](C)NC(=O)[C@@H]2C[C@@H](O)CN2C(=O)[C@@H](NC(=O)COCc2cn(CCOc3ccc(Cn4c(-c5ccc(O)cc5)c(C)c5cc(O)ccc54)cc3)nn2)C(C)(C)C)cc1 | 7.96 | > 10000 nM | 247 nM | 8.09 | 6.54 | 7.68 | DC50 (Estrogen receptor [2]): 20 nM
CN[C@@H](C)C(=O)N[C@H](C(=O)N1CCC[C@H]1c1nc(C(=O)c2cccc(OCCOCc3cn(CCOc4ccc(Cn5c(-c6ccc(O)cc6)c(C)c6cc(O)ccc65)cc4)nn3)c2)cs1)C1CCCCC1 | 8.14 | > 10000 nM | 51 nM | 7.21 | 7.40 | 7.62 | DC50 (Estrogen receptor [10]): 174 nM
Cc1ncsc1-c1ccc([C@H](C)NC(=O)[C@@H]2C[C@@H](O)CN2C(=O)[C@@H](NC(=O)COCCOCc2cn(CCOc3ccc(Cn4c(-c5ccc(O)cc5)c(C)c5cc(O)ccc54)cc3)nn2)C(C)(C)C)cc1 | 7.66 | > 10000 nM | 335 nM | 7.42 | 7.57 | 7.74 | DC50 (Estrogen receptor [2]): 20 nM
CN(Cc1cccc(O)c1Cl)CC1(c2ccccc2OCCN2CCCCC2)CCCC1 | < 5.00 | > 10000 nM | 3140 nM |  |  |  | 
Cc1ncsc1-c1ccc(CNC(=O)N2C[C@H](O)CC2C(=O)[C@H](NC(=O)C2(F)CC2)C(C)(C)C)c(OCCOCc2cn(CCOc3ccc(Cn4c(-c5ccc(O)cc5)c(C)c5cc(O)ccc54)cc3)nn2)c1 (stereo partly drawn) | 8.28 | > 10000 nM | 34 nM | 7.28 | 7.54 | 7.85 | DC50 (Estrogen receptor [10]): 27 nM
CN(Cc1cccc(O)c1Cl)CC1(c2ccc(OCCN3CCCCC3)cc2F)CCCC1 | 7.21 | < 5 nM | > 10000 nM |  |  |  | 
Cc1ncsc1-c1ccc([C@H](C)NC(=O)[C@@H]2C[C@@H](O)CN2C(=O)[C@@H](NC(=O)COCCOCCOCc2cn(CCOc3ccc(Cn4c(-c5ccc(O)cc5)c(C)c5cc(O)ccc54)cc3)nn2)C(C)(C)C)cc1 | 7.66 | > 10000 nM | 211 nM | 7.82 | 8.03 | 8.22 | DC50 (Estrogen receptor [2]): 9 nM
Cc1c(-c2ccc(O)cc2)n(Cc2ccc(OCCn3cc(COCCOc4cccc5c4C(=O)N(C4CCC(=O)NC4=O)C5=O)nn3)cc2)c2ccc(O)cc12 (stereo not drawn) | 8.80 | > 10000 nM | 3250 nM | 8.49 | 8.33 | 8.68 | DC50 (Estrogen receptor [2]): 2500 nM
Oc1cccc(CN(CCOCCN2CCCCC2)CC2(c3ccccc3F)CCCC2)c1Cl | 7.08 | > 10000 nM | 3100 nM |  |  |  | 
